From ChEMBL document CHEMBL4402514, “Norepinephrine-Transporter-Targeted and DNA-Co-Targeted Theranostic Guanidines” (J Med Chem, 2020)

Assays:
[1] = Dissociation constant, pKa of compound; assay type: physicochemical
[2] = Partition coefficient, logP of compound; assay type: physicochemical; conditions: octanol/water
[3] = Half life in human serum incubated up to 24 hrs by HPLC analysis; assay type: ADME, cell-free
[4] = Stability in mouse serum incubated up to 24 hrs by HPLC analysis; assay type: ADME, cell-free
[5] = Drug uptake in human SK-N-SH cells using 125I labelled compound by gamma counting method; assay type: ADME, cell-based
[6] = Stability in mouse serum incubated up to 6 hrs by HPLC analysis; assay type: ADME, cell-free
[7] = Drug uptake in human SK-N-SH cells assessed as [125I]-2'-deoxy-5-iodo-uridine level at 38 kBq/mL after 1 hr by gamma counting method; assay type: ADME, cell-based
Outline: (§1)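 SK-N-SH cells were exposed to 125I compound at an extracellular 38 kBq/mL for 1 h or continuously for 24 h. Cell-associated 125I was gamma-counted per cell.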

[8] = Drug uptake in human SK-N-SH cells assessed as [125I]-2'-deoxy-5-iodo-uridine level at 38 kBq/mL after 24 hrs by gamma counting method; assay type: ADME, cell-based; outline: as §1
[9] = Drug uptake in human SK-N-SH cells assessed as level of 125I-incorporation into DNA after 1 hr and followed by compound washout with non-radioactive medium/PBS and measured immediately by gamma counting method relative to control; assay type: ADME, cell-based
Outline: (§2)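 SK-N-SH cells exposed to the 125I-labelled guanidine for 1 h, then washed with nonradioactive medium and PBS. Cells were either processed at once (1 h) or given fresh nonradioactive medium and returned to the incubator for 23 h (24 h). Subcellular fractions (cytoplasm, DNA) were counted by γ-counter. Values are mean and SD, n ≥ 3.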

[10] = Drug uptake in human SK-N-SH cells assessed as level of 125I-incorporation into DNA incubated 1 hr followed by compound washout with non-radioactive medium/PBS and measured after 23 hrs by gamma counting method relative to control; assay type: ADME, cell-based; outline: as §2
[11] = biological target: T1, Sodium-dependent noradrenaline transporter (Homo sapiens, UniProt P23975); assay: Substrate activity at NET in human SK-N-SH cells assessed as drug uptake per cell at 37 kBq/ml incubated for 1 hr in presence of nonradioactive MIBG at 37 degC by filtration based gamma counting method; assay type: ADME
T1 sequence (P23975 whole entry): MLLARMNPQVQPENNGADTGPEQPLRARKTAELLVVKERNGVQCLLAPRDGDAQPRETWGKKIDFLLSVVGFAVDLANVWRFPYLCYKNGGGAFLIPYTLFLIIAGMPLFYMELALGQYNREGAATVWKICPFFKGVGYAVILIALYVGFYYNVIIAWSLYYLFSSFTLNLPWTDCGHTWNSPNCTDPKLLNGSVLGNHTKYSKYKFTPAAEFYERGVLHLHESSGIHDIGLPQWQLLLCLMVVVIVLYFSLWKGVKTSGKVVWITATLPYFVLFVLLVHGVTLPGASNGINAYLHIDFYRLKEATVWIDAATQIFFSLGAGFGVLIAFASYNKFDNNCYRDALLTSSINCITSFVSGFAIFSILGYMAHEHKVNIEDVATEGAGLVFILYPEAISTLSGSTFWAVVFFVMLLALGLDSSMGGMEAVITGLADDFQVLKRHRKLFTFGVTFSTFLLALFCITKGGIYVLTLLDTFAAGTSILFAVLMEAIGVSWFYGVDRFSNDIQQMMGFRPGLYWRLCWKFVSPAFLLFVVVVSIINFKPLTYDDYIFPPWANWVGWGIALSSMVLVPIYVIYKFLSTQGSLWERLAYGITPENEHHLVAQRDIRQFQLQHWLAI

[12] = biological target: T1, Sodium-dependent noradrenaline transporter; assay: Substrate activity at NET in human SK-N-SH cells assessed as drug uptake per cell at 37 kBq/ml incubated for 1 hr in presence of nonradioactive MIBG at 4 degC by filtration based gamma counting method; assay type: ADME
[13] = Stability in human serum assessed as intact compound level after 5 mins by HPLC analysis; assay type: ADME, cell-free; conditions: read-out: Stability
Outline: (§3)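 Radioiodinated guanidines were incubated in mouse, human or pig serum and analyzed by radio-HPLC on a C18 column at 0.8 mL/min. The gradient was 0–95% CH3CN over 50 min, then 95% for 20 min. Intact compound was fitted to monoexponential degradation to give half-life. Values are average ± std err.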

[14] = Stability in human serum assessed as intact compound level after 60 mins by HPLC analysis; assay type: ADME, cell-free; conditions: read-out: Stability; outline: as §3
[15] = Stability in human SK-N-SH cells assessed as parent compound level after 24 hrs by HPLC analysis; assay type: ADME, cell-based; conditions: read-out: Stability
Outline: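 The compound was incubated 24 h in cell culture medium without cells or with SK-N-SH cells. Intact compound and 125IUdR catabolite were quantified by radio-HPLC on a C18 column at 0.8 mL/min, with a 0–95% CH3CN gradient over 50 min and 95% for 20 min.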

[16] = Drug recovery in mouse N1E-115 cells assessed as [125I]-2'-deoxy-5-iodo-uridine level in nucleus after 24 hrs by gamma counting method relative to control; assay type: ADME, cell-based; conditions: n1e-115, 24 h, in the assay text read “in DNA” for “in nucleus”
Outline: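 N1E-115 murine neuroblastoma cells were incubated 24 h with 125I agent. Subcellular fractions (cytoplasm, nucleus, DNA pellet) were gamma-counted as percentage of recovered 125I.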

[17] = Drug uptake in cytoplasm of human SK-N-SH cells at 39.3 +/- 0.3 kBq/mL after 1 hr and followed by compound washout with non-radioactive medium/PBS and measured immediately by gamma counting method relative to control; assay type: ADME, subcellular
Outline: (§4)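 SK-N-SH cells were exposed 1 h to 125I compound (≈39–40 kBq/mL), then washed with nonradioactive medium and PBS. Cells were processed immediately (1 h) or re-incubated in fresh medium for 23 h (24 h). Cytoplasmic, nuclear and DNA fractions were gamma-counted.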

[18] = Drug uptake in cytoplasm of human SK-N-SH cells at 39.3 +/- 0.3 kBq/mL after 24 hrs by gamma counting method relative to control; assay type: ADME, subcellular; outline: as §4
SK-N-SH [19] = assay: Anticlonogenic activity against human SK-N-SH cells assessed as number of colonies at 39.3+/- 0.3 kBq/mL after 1 hr by crystal violet staining based assay; assay type: functional
Outline: (§5)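 SK-N-SH cells exposed for 1 h to 125I-MIBG (39.3 ± 0.3 kBq/mL extracellular) or IDG (40 ± 0.5 kBq/mL). For the 1 h group, cells were washed with nonradioactive medium and PBS, harvested with trypsin and replated for the clonogenic assay. For the 24 h group, cells were washed, given fresh nonradioactive medium and incubated a further 23 h before plating. Colonies were counted.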

SK-N-SH [20] = assay: Anticlonogenic activity against human SK-N-SH cells assessed as number of colonies at 39.3+/- 0.3 kBq/mL after 24 hr by crystal violet staining based assay; assay type: functional; outline: as §5
[21] = Drug level in tumor of NCR nu/nu mouse xenografted with human BE(2)-C cells at 0.44 +/- 0.1 MBq administered intratumorally after 24 hrs by gamma counting method; assay type: ADME, tissue-based, Neoplasm; conditions: in vivo, other
Outline: (§6)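 Athymic Ncr nu/nu female and male mice bearing subcutaneous BE(2)-C xenografts received intratumor injections of the 125I agent. Tissues, tumor and blood were collected at 24 h and counted for radioactivity, expressed as %ID/g. Tumor-to-blood ratios were derived.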

[22] = Ratio of tumor to blood concentration in NCR nu/nu mouse xenografted with human BE(2)-C cells at 0.44 +/- 0.1 MBq administered intratumorally after 24 hrs by gamma counting method; assay type: ADME, tissue-based; conditions: tumour, other
Outline: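 Athymic Ncr nu/nu female and male mice bearing subcutaneous BE(2)-C xenografts were given a single intratumoral injection of the 125I-labelled agent. Tumor and tissues were collected at 24 h, 125I was γ-counted, and uptake was expressed as %ID/g. The tumor-to-blood ratio was derived from the %ID/g values.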

[23] = Drug level in adrenal gland of NCR nu/nu mouse xenografted with human BE(2)-C cells at 0.44 +/- 0.1 MBq administered intratumorally after 24 hrs by gamma counting method; assay type: ADME, tissue-based; conditions: in vivo, other; outline: as §6
[24] = Drug level in tumor of NCR nu/nu mouse xenografted with human BE(2)-C cells at 0.83 +/- 0.09 MBq administered intratumorally after 24 hrs by gamma counting analysis; assay type: ADME, tissue-based, Neoplasm; conditions: in vivo, other; outline: as §6

SMILES | pKa [1] | logP [2] | half-life [3] [min] | Stability [4] | Drug uptake [5] | further results
N=C(N)NC[C@H]1O[C@@H](n2cc([125I])c(=O)[nH]c2=O)C[C@@H]1O | 11.5 | -1.3 | – | – | – | Stability [6]: Unstable; Drug uptake [7]: 0.00001 mBq; Drug uptake [8]: 0.00054 mBq
CC(C)(C)c1cc(C(C)(C)C)c2c(c1F)COP(=O)(OC[C@H]1O[C@@H](n3cc([125I])c(=O)[nH]c3=O)C[C@@H]1OC(=O)CCCCCNC(=N)N)O2 (some centres undefined) | 12.1 | 4.58 | 900 | Unstable | Dose-dependent effect and Tde | Drug uptake [9]: 14%; Drug uptake [10]: 42%; Drug uptake [11]: 1.85 mBq; Drug uptake [12]: 0.05 mBq
N=C(N)NCCCCCC(=O)OC[C@H]1O[C@@H](n2cc([125I])c(=O)[nH]c2=O)C[C@@H]1O | 12.2 | -0.2 | 53.4 | Unstable | Dose-dependent effect and Tde | remaining at 5 min [13]: 77%; remaining at 1 h [14]: 47%; remaining at 24 h [15]: 30%; Drug recovery [16]: > 99%
N=C(N)NCc1cccc([125I])c1 | – | – | – | – | – | Drug recovery [16]: 0%; Drug uptake [17]: 87%; Drug uptake [18]: 74%; Activity (SK-N-SH [19]): 229; Activity (SK-N-SH [20]): 250; Drug uptake [21]: 1.85 % ID/g; Ratio [22]: 19; Drug uptake [23]: 4.64 % ID/g; Drug uptake [24]: 1.85 % ID/g

More lines, main results first:

pKa [1] | logP [2] | half-life [3] [min] | Stability [4] | Drug uptake [5] | SMILES | further results
11.8 | 1.63 | – | – | – | N=C(N)NCc1cccc(I)c1 [IOBENGUANE] | –
11.9 | -1.48 | 23.4 | Unstable | Dose-dependent effect and Tde | N=C(N)NCCC(=O)OC[C@H]1O[C@@H](n2cc([125I])c(=O)[nH]c2=O)C[C@@H]1O | –
11.9 | 0.26 | 45.6 | Unstable | Dose-dependent effect and Tde | N=C(N)NCc1ccc(C(=O)OC[C@H]2O[C@@H](n3cc([125I])c(=O)[nH]c3=O)C[C@@H]2O)cc1 | –
